Experimental data: publication PMC5039020 (Journal of Alzheimer's disease : JAD, 2013)
Entries after “also recorded” stand apart in the source; their conditions may differ. Read-outs that look alike come from different tables or passages of the source.

Assays:
extracellular Aβ42 = assay: Extracellular Aβ42 ELISA capture assay in N2a-AβPP695 cell supernatants; format: cell-based; conditions: for effect on Aftin-5 induced extracellular Aβ42 production: N2a-AβPP695, compound together with 100 μM Aftin-5, 18 h; for effect on extracellular Aβ42 level/production: N2a-AβPP695, compound alone, various concentrations
N2a = assay: Cell viability, MTS assay, N2a; format: cell-based; conditions: read-out: IC50, cell viability (MTS assay), viability assessed 24 h later
In short: (§1)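 Each line was exposed to increasing concentrations of test compound, and viability was read 24 h later by MTS. 20 μL MTS reagent per 100 μL medium, 3 h at 37°C, 5% CO₂. Absorbance read at 490 and 630 nm. IC50 derived from dose-response curves.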

HT22 = assay: Cell viability, MTS assay, HT22; format: cell-based; conditions: read-out: IC50, cell viability (MTS assay); HT22, viability assessed 24 h later
In short: as §1

[1] = test system: KinomeScan panel of 402/442 kinases; conditions: 402 kinases; cited from earlier work
N2a-AβPP695 = assay: Cell viability, MTS assay, N2a-AβPP695; format: cell-based; conditions: for IC50: read-out: IC50, cell viability (MTS assay), N2a-AβPP695, viability assessed 24 h later
SH-SY5Y = assay: Cell viability, MTS assay, SH-SY5Y; format: cell-based; conditions: read-out: IC50, cell viability (MTS assay), viability assessed 24 h later
[2] = test system: mitochondria isolated from N2a-AβPP695 cells; assay: Electron microscopy, ultrastructure of isolated mitochondria; conditions: 100 μM Aftin-5; 50 μM Calcium; 50 μM Calcium + CsA
[3] = test system: intracellular Aβ38, Aβ40, and Aβ42; assay: Intracellular amyloids ELISA capture assay in N2a-AβPP695 cells; format: cell-based
In short: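 2 × 10⁶ N2a-AβPP695 cells per T25 flask in 0.5% FBS medium overnight, then treated for 18 h. Cells washed, scraped into PBS with protease inhibitors, pelleted, lysed in 1% Nonidet P-40, sonicated, and spun at 14,000 rpm for 15 min at 4°C. Lysate supernatant assayed by 6E10-capture sandwich ELISA with biotinylated Aβ38, Aβ40 or Aβ42 antibodies. Values expressed as fold over untreated cells.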

extracellular Aβ38 = assay: Extracellular Aβ38 ELISA capture assay in N2a-AβPP695 cell supernatants; format: cell-based; conditions: for IC50: read-out: IC50 Aβ38, N2a-AβPP695, GSI added 1 h before 100 μM Aftin-5, 18 h; for effect on extracellular Aβ38 level: N2a-AβPP695, compound alone, various concentrations
extracellular Aβ40 = assay: Extracellular Aβ40 ELISA capture assay in N2a-AβPP695 cell supernatants; format: cell-based; conditions: for IC50: read-out: IC50 Aβ40, N2a-AβPP695, GSI added 1 h before 100 μM Aftin-5, 18 h; for effect on extracellular Aβ40 in Aftin-5 treated cells: N2a-AβPP695, compound together with 100 μM Aftin-5, 18 h; for effect on extracellular Aβ40 level/production: N2a-AβPP695, compound alone, various concentrations
Animal toxicity = format: in vivo; conditions: per os doses up to 150 mg/kg daily for 20 days; data not shown
N2a-AβPP695 cells [4] = assay: Autophagy assessment, counting of LC3 foci by immunofluorescence; format: cell-based
In short: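 Cells grown on glass coverslips, fixed in 4% paraformaldehyde, permeabilised with 50 μM digitonin, and stained with a monoclonal anti-LC3 antibody. Images taken with a 40× NA 0.85 objective. LC3 foci counted automatically by image analysis.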

[5] = test system: KinomeScan panel of 402/442 kinases; assay: KinomeScan panel; format: binding; conditions: 10 μM
N2a-AβPP695 cells [6] = assay: Mitochondrial parameters in cultured cells; format: cell-based
N2a-AβPP695 cells [7] = assay: Electron microscopy, ultrastructure of mitochondria within cells; format: cell-based
[8] = N2a-AβPP695, dose-response, 18 h

## Cn1cnc(N)c2ncnc1-2 [3-methyladenine]
Extracellular Aβ42
  effect on Aftin-5 induced extracellular Aβ42 production: did not interfere

## CN(C)c1ncnc2nc[nH]c12 [Aftin N6DA, N6-dimethylaminopurine]
Extracellular Aβ42; 18 h
  effect on extracellular Aβ42 level/production: inactive

## CCC(CO)Nc1nc(N(C)Cc2ccccc2)c2ncn(C(C)C)c2n1 (centres unmarked) [Aftin-4, N^6-methyl-roscovitine]
N2a
  IC50: 100 µM
HT22
  IC50: 74 µM
[1]
  interaction with kinases (KinomeScan): no significant interaction
Extracellular Aβ42; 18 h
  effect on extracellular Aβ42 level/production: bell-shaped
N2a-AβPP695
  IC50: 90 µM
SH-SY5Y
  IC50: 106 µM

## CC[C@H](CO)Nc1nc(N(C)c2ccccc2)c2ncn(C(C)C)c2n1 [Aftin-5]
N2a
  IC50: 178 µM
[2]
  ultrastructure of isolated mitochondria (swelling, cristae remodeling): did not induce any swelling or cristae remodeling
[3]; N2a-AβPP695, 100 μM Aftin-5, 18 h
  effect on levels of intracellular Aβ38, Aβ40, and Aβ42: did not modify
Extracellular Aβ38; [8]
  decrease of Aβ38 level: > 70%
HT22
  IC50: 194 µM
Extracellular Aβ40; [8]
  maximum increase of Aβ40 level: 40%
Animal toxicity
  animal toxicity: little
N2a-AβPP695 cells [4]
  effect on rapamycin-induced autophagy: Neither Aftin-5 nor its inactive analog compound (2) impaired rapamycin-induced autophagy
[5]
  interaction with kinases (KinomeScan): no interaction with any of the kinases
Extracellular Aβ42; N2a-AβPP695, 100 μM Aftin-5
  time after addition at which Aβ42 production reached a plateau: about 12 h
Extracellular Aβ42; 18 h
  effect on extracellular Aβ42 level/production: linear up to the highest dose tested
Extracellular Aβ42; [8]
  increase of Aβ42 production (up to): > 900%
N2a-AβPP695 cells [6]
  mitochondrial parameters at the cellular level, control vs treated cells: essentially undistinguishable
N2a-AβPP695 cells [6]; 24 h
  global respiration functions: slight inhibition
N2a-AβPP695
  IC50: 150 µM
N2a-AβPP695; up to 100 μM, or longest exposure 6 days, data not shown
  cytotoxic effects on cells: did not show any cytotoxic effects; also recorded: little cell toxicity
N2a-AβPP695 cells [7]; 100 μM, 6 h
  ultrastructure of mitochondria within cells, 6 h: little detectable effects
N2a-AβPP695 cells [7]; 100 μM, 24 h, reversible upon washing
  ultrastructure of mitochondria within cells, 24 h: partial mitochondrial swelling without disruption of cristae
SH-SY5Y
  IC50: 180 µM

## C[C@H](c1ccc(F)cc1CCCC(=O)O)N(c1cc(F)ccc1F)S(=O)(=O)c1ccc(Cl)cc1 [BMS 299897]
Extracellular Aβ38
  IC50: 0.088 µM
Extracellular Aβ40
  IC50: 0.056 µM

## C[C@H](NC(=O)Cc1cc(F)cc(F)c1)C(=O)NC(C(=O)OC(C)(C)C)c1ccccc1 (some centres unmarked) [DAPT]
[3]; N2a-AβPP695, 1 μM compound in presence of 100 μM Aftin-5, 18 h
  effect on levels of intracellular amyloids: but not that of intracellular amyloids
Extracellular Aβ38; N2a-AβPP695, compound together with 100 μM Aftin-5, 18 h
  effect on extracellular Aβ38 / Aftin-5 induced Aβ38 down-regulation: down-regulated
Extracellular Aβ38
  IC50: 0.112 µM
Extracellular Aβ40
  effect on extracellular Aβ40 in Aftin-5 treated cells: down-regulated
  IC50: 0.062 µM
Extracellular Aβ42
  effect on Aftin-5 induced extracellular Aβ42 production: down-regulated

## [Ca+2] [calcium]
[2]
  ultrastructure of isolated mitochondria (swelling, cristae remodeling): strong swelling

## C[C@H](CS)C(=O)N1CCC[C@H]1C(=O)O [captopril]
Extracellular Aβ38; 18 h
  effect on extracellular Aβ38 level: no effects
Extracellular Aβ40; 18 h
  effect on extracellular Aβ40 level/production: no effects
Extracellular Aβ42; 18 h
  effect on extracellular Aβ42 level/production: no effects

## CN(Cc1ccccc1)c1nc(N)nc2[nH]cnc12 [compound (2)]
N2a-AβPP695 cells [4]
  effect on rapamycin-induced autophagy: Neither Aftin-5 nor its inactive analog compound (2) impaired rapamycin-induced autophagy
Extracellular Aβ42; 18 h
  effect on extracellular Aβ42 level/production: inactive

## COc1cccc2c1C(=O)c1c(O)c3c(c(O)c1C2=O)C[C@@](O)(C(=O)CO)C[C@@H]3O[C@H]1C[C@H](N)[C@H](O)[C@H](C)O1 [doxorubicin]
N2a-AβPP695 cells [7]; 5 μM doxorubicin
  ultrastructure of mitochondria within cells, positive control: altered the structure of cristae and induced cell death

## CC(C)C[C@H](NP(=O)(O)O[C@@H]1O[C@@H](C)[C@H](O)[C@@H](O)[C@H]1O)C(=O)N[C@@H](Cc1c[nH]c2ccccc12)C(=O)O [phosphoramidon]
Extracellular Aβ38; 18 h
  effect on extracellular Aβ38 level: no effects
Extracellular Aβ40; 18 h
  effect on extracellular Aβ40 level/production: no effects
Extracellular Aβ42; 18 h
  effect on extracellular Aβ42 level/production: no effects

## C[C@H](N[C@@H](CCc1ccccc1)C(=O)O)C(=O)N1Cc2ccccc2C[C@H]1C(=O)O [quinaprilat]
Extracellular Aβ38; 18 h
  effect on extracellular Aβ38 level: no effects
Extracellular Aβ40; 18 h
  effect on extracellular Aβ40 level/production: no effects
Extracellular Aβ42; 18 h
  effect on extracellular Aβ42 level/production: no effects

## CO[C@H]1C[C@@H]2CC[C@@H](C)[C@@](O)(O2)C(=O)C(=O)N2CCCC[C@H]2C(=O)O[C@H]([C@H](C)C[C@@H]2CC[C@@H](O)[C@H](OC)C2)CC(=O)[C@H](C)/C=C(\C)[C@@H](O)[C@@H](OC)C(=O)[C@H](C)C[C@H](C)/C=C/C=C/C=C/1C [rapamycin]
N2a-AβPP695 cells [4]
  autophagy, LC3 foci, compound alone: accumulation of LC3 foci
Extracellular Aβ42
  effect on Aftin-5 induced extracellular Aβ42 production: did not prevent

## CC[C@H](CO)Nc1nc(NCc2ccccc2)c2ncn(C(C)C)c2n1 [roscovitine, (R)-Roscovitine]
Extracellular Aβ42; 18 h
  effect on extracellular Aβ42 level/production: little effect

## O=C(O)CNC(=O)C(CS)Cc1ccccc1 (centres unmarked) [thiorphan]
Extracellular Aβ38; 18 h
  effect on extracellular Aβ38 level: no effects
Extracellular Aβ40; 18 h
  effect on extracellular Aβ40 level/production: no effects
Extracellular Aβ42; 18 h
  effect on extracellular Aβ42 level/production: no effects

## β-secretase inhibitor IV
Extracellular Aβ40
  effect on extracellular Aβ40 in Aftin-5 treated cells: inhibited production
Extracellular Aβ42
  effect on Aftin-5 induced extracellular Aβ42 production: inhibited production
